Measured values as given in ChEMBL document CHEMBL1148427, “Diastereoselective synthesis and configuration-dependent activity of (3-substituted-cycloalkyl)glycine pyrrolidides and thiazolidides as dipeptidyl peptidase IV inhibitors” (Bioorg Med Chem Lett, 2004).

Key:
[1] = Inhibitory activity against human aminopeptidase P
Dipeptidyl peptidase 4 = Dipeptidyl peptidase 4 (Homo sapiens, UniProt P27487); assay: Inhibitory activity against human recombinant Dipeptidylpeptidase IV
How it was run: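 Human recombinant enzyme run in a fluorometric assay with Gly-Pro-AMC as substrate. Cleavage releases fluorescent 7-amino-4-methylcoumarin, which is read to give IC50 values.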

Dipeptidyl peptidase 2 = Dipeptidyl peptidase 2 (Homo sapiens, UniProt Q9UHL4); assay: Inhibitory activity against human quiescent cell proline dipeptidase
Prolyl endopeptidase [2] = target: T1, Prolyl endopeptidase (Homo sapiens, UniProt P48147); assay: Inhibitory activity against human prolylendopeptidase
T1 sequence (P48147 whole entry): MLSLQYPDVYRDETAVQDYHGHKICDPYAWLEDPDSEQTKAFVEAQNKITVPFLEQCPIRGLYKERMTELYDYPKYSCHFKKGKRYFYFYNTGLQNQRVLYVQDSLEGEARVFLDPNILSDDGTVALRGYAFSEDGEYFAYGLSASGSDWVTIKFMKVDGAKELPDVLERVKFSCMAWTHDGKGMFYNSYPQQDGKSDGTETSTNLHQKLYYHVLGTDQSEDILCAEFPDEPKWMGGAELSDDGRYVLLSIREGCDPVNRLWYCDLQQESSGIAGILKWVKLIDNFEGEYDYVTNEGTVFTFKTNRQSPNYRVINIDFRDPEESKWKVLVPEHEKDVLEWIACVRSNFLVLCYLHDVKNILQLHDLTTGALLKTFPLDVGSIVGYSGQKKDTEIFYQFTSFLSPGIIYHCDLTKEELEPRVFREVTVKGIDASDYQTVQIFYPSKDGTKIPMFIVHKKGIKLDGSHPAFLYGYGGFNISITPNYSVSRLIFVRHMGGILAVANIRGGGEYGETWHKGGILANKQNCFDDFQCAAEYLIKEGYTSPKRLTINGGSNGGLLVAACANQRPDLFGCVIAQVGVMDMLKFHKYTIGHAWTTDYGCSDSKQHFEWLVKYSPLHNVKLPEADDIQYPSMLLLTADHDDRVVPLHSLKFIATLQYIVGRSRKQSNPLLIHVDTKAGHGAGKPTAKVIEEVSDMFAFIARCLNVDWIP

Prolyl endopeptidase [3] = target: T1, Prolyl endopeptidase; assay: Inhibitory activity against human prolyl endopeptidase

Dipeptidyl peptidase 4, sequence (P27487 whole entry): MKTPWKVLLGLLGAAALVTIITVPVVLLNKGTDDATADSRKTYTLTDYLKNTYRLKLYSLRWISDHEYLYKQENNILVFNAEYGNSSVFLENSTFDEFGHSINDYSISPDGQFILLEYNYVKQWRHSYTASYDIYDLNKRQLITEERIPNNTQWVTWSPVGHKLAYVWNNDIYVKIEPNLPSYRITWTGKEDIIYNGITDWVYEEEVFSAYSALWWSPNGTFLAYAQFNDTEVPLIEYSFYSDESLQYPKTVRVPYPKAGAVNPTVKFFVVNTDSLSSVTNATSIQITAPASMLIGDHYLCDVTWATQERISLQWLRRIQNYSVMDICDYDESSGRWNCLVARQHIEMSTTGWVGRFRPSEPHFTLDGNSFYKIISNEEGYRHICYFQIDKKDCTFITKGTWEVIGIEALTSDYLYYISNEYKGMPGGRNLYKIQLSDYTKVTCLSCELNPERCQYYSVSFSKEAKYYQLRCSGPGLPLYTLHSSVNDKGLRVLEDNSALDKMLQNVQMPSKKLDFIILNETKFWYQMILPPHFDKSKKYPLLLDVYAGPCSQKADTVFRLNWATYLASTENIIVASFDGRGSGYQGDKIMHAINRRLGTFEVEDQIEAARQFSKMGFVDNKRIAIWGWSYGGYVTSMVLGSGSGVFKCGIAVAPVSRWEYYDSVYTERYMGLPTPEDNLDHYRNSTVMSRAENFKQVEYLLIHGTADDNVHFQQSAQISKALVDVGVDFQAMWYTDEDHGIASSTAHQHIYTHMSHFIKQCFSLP

| Compound | IC50 [1] [nM] | IC50 (Dipeptidyl peptidase 4) [nM] | IC50 (Dipeptidyl peptidase 2) [nM] | IC50 (Prolyl endopeptidase [2]) [nM] | IC50 (Prolyl endopeptidase [3]) [nM] |
| --- | --- | --- | --- | --- | --- |
| O=C(N[C@H](C(=O)N1CCCC1)[C@@H]1CC[C@@H](OC(=O)c2ccc([N+](=O)[O-])cc2)C1)OCc1ccccc1 | > 100000 |  |  |  |  |
| O=C(N[C@H](C(=O)N1CCCC1)[C@@H]1CC[C@H](O)C1)OCc1ccccc1 | > 100000 |  |  |  |  |
| COC1=N[C@H](C(C)C)C(OC)=N[C@H]1[C@H]1CC[C@@H](O)C1 | > 100000 |  |  |  |  |
| COC1=N[C@H](C(C)C)C(OC)=N[C@H]1[C@H]1CCC(=O)C1 | > 100000 |  |  |  |  |
| N[C@H](C(=O)N1CCCC1)[C@H]1CC[C@H](NS(=O)(=O)c2ccc(S(=O)(=O)C(F)(F)F)cc2)C1 | > 100000 | 220 | 110 |  |  |
| COC(=O)[C@H](NC(=O)OC(C)(C)C)[C@H]1CC[C@@H](O)C1 | > 100000 |  |  |  |  |
| COC1=N[C@H]([C@@H]2CC[C@H](O)C2)C(OC)=N[C@H]1C(C)C | > 100000 |  |  |  |  |
| CS(=O)(=O)c1ccc(S(=O)(=O)N[C@H]2CC[C@H]([C@H](N)C(=O)N3CCCC3)C2)cc1 | > 100000 | 130 | 19000 | > 100000 |  |
| N[C@H](C(=O)N1CCCC1)[C@@H]1CC[C@@H](NS(=O)(=O)c2ccc(S(N)(=O)=O)cc2)C1 | > 100000 | 46 | 2300 |  |  |
| CS(=O)(=O)c1ccc(S(=O)(=O)N[C@@H]2CC[C@@H]([C@H](N)C(=O)N3CCCC3)C2)cc1 | > 100000 | 13 | 1600 | > 100000 |  |
| COC1=N[C@@H](C(C)C)C(OC)=NC1 | > 100000 |  |  |  |  |
| COC(=O)[C@@H](NC(=O)OC(C)(C)C)[C@H]1CC[C@@H](O)C1 | > 100000 |  |  |  |  |
| COC1=N[C@H](C(C)C)C(OC)=N[C@H]1[C@H]1CC[C@H](O)C1 | > 100000 |  |  |  |  |
| COC1=N[C@H](C(C)C)C(OC)=NC1 | > 100000 |  |  |  |  |
| N[C@H](C(=O)N1CCCC1)[C@@H]1CC[C@H](NS(=O)(=O)c2ccc(S(N)(=O)=O)cc2)C1 | > 100000 | 250 | 3100 |  |  |
| N[C@H](C(=O)N1CCCC1)[C@H]1CC[C@H](NS(=O)(=O)c2ccc(S(N)(=O)=O)cc2)C1 | > 100000 | 83 | 22 |  |  |
| N[C@@H](C(=O)N1CCSC1)[C@H]1CC[C@@H](OC(=O)Nc2cccc3ccccc23)C1 | > 100000 | 1700 | 110 |  |  |
| N[C@H](C(=O)N1CCSC1)[C@H]1CC[C@H](NC(=O)Nc2cccc3ccccc23)C1 | > 100000 | 43 | 26 | 2100 |  |
| CS(=O)(=O)NCCS(=O)(=O)N[C@H]1CC[C@H]([C@H](N)C(=O)N2CCCC2)C1 | > 100000 | 95 | 2000 | > 100000 |  |
| O=C(N[C@H](C(=O)N1CCCC1)[C@@H]1CC[C@@H](O)C1)OCc1ccccc1 | > 100000 |  |  |  |  |
| COC1=N[C@H](C(C)C)C(OC)=N[C@H]1[C@H]1CCCC(O)C1 (stereo not given in full) | > 100000 |  |  |  |  |
| N[C@H](C(=O)N1CCSC1)[C@H]1CC[C@H](NC(=O)c2cccc3ccccc23)C1 | > 100000 | 47 | 240 | 1400 |  |
| COC(=O)[C@H](NC(=O)OCc1ccccc1)[C@@H]1CC[C@H](O)C1 | > 100000 |  |  |  |  |
| COC(=O)[C@@H](NC(=O)OCc1ccccc1)[C@@H]1CC[C@H](O)C1 | > 100000 |  |  |  |  |
| CN(C)S(=O)(=O)c1ccc(S(=O)(=O)N[C@H]2CC[C@H]([C@H](N)C(=O)N3CCCC3)C2)cc1 | > 100000 | 110 | 53 |  |  |
| N[C@H](C(=O)N1CCCC1)[C@H]1CCC[C@H](O)C1 | > 100000 | 290 | 40000 | > 100000 |  |
| CS(=O)(=O)c1ccccc1S(=O)(=O)N[C@H]1CC[C@H]([C@H](N)C(=O)N2CCCC2)C1 | > 100000 | 150 | 1000 | > 100000 |  |
| N[C@H](C(=O)N1CCCC1)[C@H]1CC[C@H](O)C1 | > 100000 | 840 | 46000 | > 100000 |  |
| CS(=O)(=O)c1ccc(S(=O)(=O)N[C@H]2CC[C@@H]([C@H](N)C(=O)N3CCCC3)C2)cc1 | > 100000 | 420 | 4000 | > 100000 |  |
| CS(=O)(=O)NCCS(=O)(=O)N[C@@H]1CC[C@@H]([C@H](N)C(=O)N2CCCC2)C1 | > 100000 | 71 | 21000 |  | > 100000 |

The next lines start with the values.

| IC50 [1] [nM] | IC50 (Dipeptidyl peptidase 4) [nM] | IC50 (Dipeptidyl peptidase 2) [nM] | IC50 (Prolyl endopeptidase [2]) [nM] | IC50 (Prolyl endopeptidase [3]) [nM] | Compound |
| --- | --- | --- | --- | --- | --- |
| > 100000 | 170 | 1700 | > 100000 |  | N[C@H](C(=O)N1CCCC1)[C@@H]1CC[C@@H](NS(=O)(=O)c2ccc(OC(F)(F)F)cc2)C1 |
| > 100000 | 660 | 160 |  |  | N[C@H](C(=O)N1CCCC1)[C@H]1CC[C@@H](OC(=O)Nc2ccc(I)cc2)C1 |
| > 100000 | 230 | 990 |  |  | N[C@H](C(=O)N1CCCC1)[C@H]1CC[C@@H](NC(=O)c2cccc3ccccc23)C1 |
| > 100000 | 110 | 5000 |  |  | N[C@H](C(=O)N1CCCC1)[C@@H]1CC[C@@H](NS(=O)(=O)c2ccc(C(=O)O)cc2)C1 |
| > 100000 | 330 | 110 | > 100000 |  | N[C@H](C(=O)N1CCCC1)[C@H]1CCC[C@H](OC(=O)Nc2ccc(I)cc2)C1 |
| > 100000 | 83 | 220 |  |  | COc1ccc(NC(=O)O[C@@H]2CCC[C@H]([C@H](N)C(=O)N3CCSC3)C2)cc1 |
| > 100000 | 72 | 12000 |  |  | N[C@H](C(=O)N1CCCC1)[C@H]1CC[C@H](NS(=O)(=O)c2ccc(C(=O)O)cc2)C1 |
| > 100000 | 440 | 1300 |  |  | N[C@H](C(=O)N1CCCC1)[C@@H]1CC[C@H](NC(=O)Nc2cccc3ccccc23)C1 |
| > 100000 | 110 | 420 | 27000 |  | N[C@H](C(=O)N1CCCC1)[C@H]1CCC[C@@H](OC(=O)Nc2ccc(I)cc2)C1 |
| > 100000 | 180 | 260 |  |  | N[C@H](C(=O)N1CCCC1)[C@H]1CC[C@H](OC(=O)Nc2ccc(I)cc2)C1 |
| > 100000 | 670 | 250 |  |  | N[C@H](C(=O)N1CCCC1)[C@@H]1CC[C@H](OC(=O)Nc2ccc(I)cc2)C1 |
| > 100000 | 1200 | 540 | > 100000 |  | N[C@@H](C(=O)N1CCSC1)[C@H]1CC[C@@H](OC(=O)Nc2cccc(F)c2)C1 |
| > 100000 | 210 | 75 | > 100000 |  | N[C@H](C(=O)N1CCSC1)[C@H]1CC[C@@H](OC(=O)Nc2cccc(F)c2)C1 |
| > 100000 | 3900 | 870 |  |  | N[C@H](C(=O)N1CCCC1)[C@H]1CC[C@@H](OC(=O)Nc2ccccc2-c2ccccc2)C1 |
| > 100000 | 280 | 14 |  |  | N[C@H](C(=O)N1CCSC1)[C@H]1CC[C@@H](OC(=O)Nc2ccc(Cl)c(Cl)c2)C1 |
| > 100000 | 240 | 43 |  |  | COc1ccc(NC(=O)O[C@@H]2CC[C@H]([C@H](N)C(=O)N3CCSC3)C2)cc1 |
| > 100000 | 110 | 820 |  |  | N[C@H](C(=O)N1CCCC1)[C@@H]1CC[C@@H](OC(=O)Nc2ccc(I)cc2)C1 |
| > 100000 | 480 | 780 | > 100000 |  | COc1ccc(NC(=O)O[C@H]2CCC[C@H]([C@H](N)C(=O)N3CCCC3)C2)cc1 |
| > 100000 | 1100 | 630 |  |  | COc1ccc(NC(=O)O[C@@H]2CC[C@H]([C@H](N)C(=O)N3CCCC3)C2)cc1 |
| > 100000 | 110 | 270 |  |  | N[C@H](C(=O)N1CCCC1)[C@H]1CC[C@@H](NC(=O)Nc2cccc3ccccc23)C1 |
| > 100000 | 180 | 2500 | > 100000 |  | COc1ccc(NC(=O)O[C@@H]2CCC[C@H]([C@H](N)C(=O)N3CCCC3)C2)cc1 |
| > 100000 | 94 | 430 |  |  | N[C@H](C(=O)N1CCCC1)[C@@H]1CC[C@@H](NC(=O)Nc2cccc3ccccc23)C1 |
| > 100000 | 270 | 1400 |  |  | COc1ccc(NC(=O)O[C@H]2CC[C@H]([C@H](N)C(=O)N3CCCC3)C2)cc1 |
| > 100000 | 550 | 750 | > 100000 |  | N[C@H](C(=O)N1CCCC1)[C@H]1CC[C@@H](NS(=O)(=O)c2ccc(OC(F)(F)F)cc2)C1 |
| > 100000 | 420 | 440 |  |  | COc1ccc(NC(=O)O[C@H]2CCC[C@H]([C@H](N)C(=O)N3CCSC3)C2)cc1 |
